Results pooled from the literature.
Protocols differ between the studies behind these lines.
PARP3: Protein mono-ADP-ribosyltransferase PARP3 (PARP3, Homo sapiens, UniProt Q9Y6F1)
MMP1: Interstitial collagenase (MMP1, Homo sapiens, UniProt P03956)
ADRA1B: Alpha-1B adrenergic receptor (ADRA1B, Homo sapiens, UniProt P35368)
Mapk1: Mitogen-activated protein kinase 1 (Mapk1, Mus musculus, UniProt P63085)

O=C1NCCCc2ccc(F)cc21
inhibition (PARP3; enzyme activity, inhibitor; 10 µM): 63%

O=C(O)c1ncccc1O
inhibition (MMP1; enzyme activity, inhibitor, fluorescence; 1 mM): ~50%

COc1ccc2c(c1)C(CC(=O)O)=C/C2=C\c1ccc(SC)cc1
inhibition (Prostaglandin G/H synthase 2 (Ptgs2, Mus musculus, UniProt Q05769); enzyme activity, inhibitor; 4 µM): 8%

Cn1cnc(Br)c1C1=CN(c2ncnc3[nH]cnc23)CCS1
inhibition (Myosin-IIIa (MYO3A, Homo sapiens, UniProt Q8NEV4); enzyme activity, inhibitor, radiometric; 50 nM): 19.3%

O=C1CCCc2ccc(F)cc2N1
inhibition (PARP3; enzyme activity, inhibitor; 10 µM): 0%

Oc1cccc(Nc2nc(-c3ccc(F)cc3F)cs2)c1
inhibition (ADRA1B; cell-free assay; 10 µM): 16.4%

CCN(CC)CCNC(=O)c1c(C)[nH]c(/C=C2\C(=O)Nc3ccc(F)cc32)c1C
inhibition (Mapk1; enzyme activity, inhibitor; 10 µM): -14%

CC/C(=N\NC(=O)C(C)Nc1ccccc1)c1ccc(O)c(C)c1O (stereo not drawn)
inhibition (cAMP-dependent protein kinase catalytic subunit gamma (PRKACG, Homo sapiens, UniProt P22612); enzyme activity, inhibitor; 0.1 µM): 34.9%

CCN1CCN(Cc2ccc(NC(=O)c3ccc(C)c(Oc4ccnc5[nH]ccc45)c3)cc2C(F)(F)F)CC1
inhibition (Microtubule-associated serine/threonine-protein kinase 4 (MAST4, Homo sapiens, UniProt O15021); target engagement in cells, inhibitor, chemoproteomics; Huh-7; 10 µM): -28.8%

CNC(=O)c1cc2c(Oc3ccc(NC(=O)C4(C(=O)Nc5ccc(F)cc5)CC4)cc3)ccnc2cc1OC
inhibition (Hepatocyte growth factor receptor (MET, Homo sapiens, UniProt P08581); enzyme activity, inhibitor, radiometric; 1 µM): 99%

COc1cc2c(cc1OC)-c1nnnn1CCC2
inhibition (PARP3; enzyme activity, inhibitor; 10 µM): 45%

O=C1N=C(N2CCCCN2)S/C1=C\c1ccc(F)cc1O
inhibition (Corticotropin-releasing factor receptor 1 (CRHR1, Homo sapiens, UniProt P34998); ligand displacement, radioligand; 10 µM): < 10%

Ic1cccc2cnccc12
inhibition (PARP3; enzyme activity, inhibitor; 10 µM): 7%

O=C1C=Cc2occ(C(=O)c3ccccc3)c2C1=O
inhibition (MMP1; enzyme activity, inhibitor; 100 µM): ≤ 0%

CN(C)C1CCN(CC#Cc2nn(C3CCCC3)c3nc(NCc4ccccc4)ncc23)C1 (stereo not drawn)
inhibition (Interleukin-1 receptor-associated kinase 1 (IRAK1, Homo sapiens, UniProt P51617); enzyme activity, inhibitor, FRET; 1 µM): 13%

COc1cc(CCN2CCN(CCCc3ccccc3)CC2)ccc1O
inhibition (Sodium-dependent dopamine transporter (Slc6a3, Mus musculus, UniProt Q61327); ligand displacement, radioligand; 10 µM, cell membranes): 20%

Cc1ccc(Nc2nccc(N(C)c3ccc4c(C)n(C)nc4c3)n2)cc1S(N)(=O)=O
inhibition (Mapk1; enzyme activity, inhibitor; 10 µM): 3%

CCCNc1nc2ccccc2n1Cc1ccc(Cl)cc1
inhibition (ADRA1B; ligand displacement; 10 µM): 16.1%
